The list is not random: actives were taken first. Their share in the collection is about 7.2%.
BAP1 block: inhibitors of BAP1 deubiquitinase, primary screen, biochemical, Ub-AMC fluorescence, kinetic | Ubiquitin carboxyl-terminal hydrolase BAP1 (Homo sapiens), Q92560 | recombinant BAP1, Ub-AMC hydrolysis fluorescence kinetic; stronger effect = lower value | calls only at 20 µM | 72,000 compounds, 0.48% hits;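 active = activity remaining at or below 50% of control, provided the compound also passes the data quality filters; inactive = the rest, including low values that fail the filters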;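 also: 100% = DMSO wells rate and 0% = substrate alone blank rate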
M1 antagonist: antagonists of rat M1 muscarinic receptor; Muscarinic acetylcholine receptor M1 (Rattus norvegicus), P08482; CHO-M1 cells, Fluo-4 calcium, ACh EC80 antagonist mode; stronger effect = lower value; B-score at 10 µM; 64,000 compounds, 3.4% hits;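 active = calcium fluorescence response, raw or row-and-column corrected B-score, differing from the plate sample mean either way at a set confidence level, mostly lower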
M1 ag: M1 muscarinic receptor agonists, primary screen, CHO-M1 cells, Fluo-4 calcium, agonist mode; Muscarinic acetylcholine receptor M1; 64,000 compounds, 3% hits; B-score at 10 µM; Fluo-4 calcium fluorescence; stronger effect = higher value; AID 626, 2007;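 active = fluorescence rise, raw or as B-score row- and column-corrected plate score, outside the 99.7% band of its plate's samples, either direction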
hDAT+cocaine: changed hDAT dopamine uptake under cocaine IC80, either direction, primary screen, cocaine antagonist project, cell-based, LLC-PK1 hDAT, [14C]-dopamine uptake, MLSMR. LLC-PK1 hDAT cells, [14C]-dopamine uptake with cocaine IC80; actives deviate in either direction. B-score at 10 µM. 110,000 compounds, 1.3% hits. AID 449768, 2010;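 active = Z score or B-score, a plate-position-corrected score, falls beyond the plate's 99.7% confidence bounds, in either direction; inactive = both scores lie inside the 99.7% bounds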;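 also: scored against the spread of the other compound wells on the same plate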
Target sequence (Q01959 whole entry, looked up): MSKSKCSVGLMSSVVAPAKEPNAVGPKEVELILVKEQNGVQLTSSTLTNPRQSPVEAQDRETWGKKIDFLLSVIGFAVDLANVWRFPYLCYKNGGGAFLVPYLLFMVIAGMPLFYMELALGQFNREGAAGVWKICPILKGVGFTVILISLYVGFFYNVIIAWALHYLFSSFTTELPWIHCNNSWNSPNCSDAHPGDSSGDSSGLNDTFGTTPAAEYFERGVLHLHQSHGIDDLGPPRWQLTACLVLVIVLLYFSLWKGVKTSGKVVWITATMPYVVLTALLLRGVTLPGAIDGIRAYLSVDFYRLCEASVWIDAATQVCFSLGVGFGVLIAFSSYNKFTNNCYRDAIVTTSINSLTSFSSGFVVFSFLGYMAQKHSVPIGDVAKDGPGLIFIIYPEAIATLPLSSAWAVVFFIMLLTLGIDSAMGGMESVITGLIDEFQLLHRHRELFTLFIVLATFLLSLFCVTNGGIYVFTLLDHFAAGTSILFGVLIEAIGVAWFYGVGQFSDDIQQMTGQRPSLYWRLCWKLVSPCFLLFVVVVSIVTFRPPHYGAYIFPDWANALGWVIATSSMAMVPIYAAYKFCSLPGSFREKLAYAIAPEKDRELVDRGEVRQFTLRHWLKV
HEK293 NFkB inh: inhibitors of PMA/ionomycin-induced NF-kB reporter, primary screen, antigen receptor NF-kB inhibitor project, cell-based, HEK-293 luciferase reporter, luminescence | HEK-293 NF-kB luciferase reporter | inhibition, % at 3 µM | 62,000 compounds, 0.21% hits | AID 465, 2006;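 active = inhibition above the mean of all tested compounds plus 3 SD, cut at about 40% in these data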;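 also: 0% = stimulated DMSO wells and 100% = 10 µM reference inhibitor 5653914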
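Signal: luciferase luminescence; Material: HEK-293 cells with stable firefly luciferase reporter driven by four HIV NF-kB elements; Probe or stimulus: PMA with ionomycin; Replication: tested once; Times: 1 h compound pretreatment, then 16 h stimulation at 37 °C, 5% CO2; Benchmarks: DMSO and 10 µM reference inhibitor; Evaluation: per-plate % inhibition versus controls.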
D1 mod: D1 CRE-luciferase signal change, two-sided – cell-based, HEK293 D1, dopamine EC30, D1 allosteric modulator project, primary screen; D(1A) dopamine receptor (Homo sapiens), P21728; dopamine EC30 potentiation; actives deviate in either direction; B-score at 10 µM; 58,000 compounds, 5.9% hits;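 active = luminescence count or its row- and column-corrected plate score outside the 99.7% band of the plate's sample wells, on either side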
M1 ag confirm: rat M1 muscarinic receptor agonists, confirmation, CHO-M1 cells, Fluo-4 calcium, duplicate retest; shares compounds with M1 ag; Fluo-4 calcium fluorescence, agonist mode; actives lie on both sides; fluorescence change (max-min) at 10 µM; 1,700 compounds, 19% hits;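 active = fluorescence change differs from the solvent-only DMSO control mean at a set confidence level in both duplicate runs; inconclusive = differs from solvent-only control mean in just one of two runs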;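 also: an EC20 dose of acetylcholine follows compound addition during the same imaging run; raw fluorescence intensity difference in instrument units with no normalization to controls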
M4 agonist ctr: agonist activity at rat M4 receptor, confirmation, counter-screen for M1 allosteric modulator project, cell-based, agonist mode; shares compounds with M1 ag; AID 1741, 2009; CHO M4/Gqi5 cells, Fluo-4 calcium fluorescence; actives lie on both sides; 1,700 compounds, 9% hits; fluorescence change (max-min) at 10 µM;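 active = fluorescence change differing from the plate's solvent-only control wells at 99.7% confidence in both duplicates, whether higher or lower; inconclusive = differs from solvent controls in only one of two duplicates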
D1 mod confirm: D1 receptor positive allosteric modulators, retest, confirmation, cell-based, HEK293 D1, CRE-luciferase, duplicate; shares compounds with D1 mod; dopamine EC30 potentiation; stronger effect = higher value; luminescence at 10 µM; 2,200 compounds, 88% hits;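 active = luminescence in either of two replicates above the same-plate mean plus 3 SD of the low-dose dopamine control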
D1 ag no DA: D1 receptor agonism without dopamine, confirmation, mechanism study for D1 allosteric modulator project, cell-based, HEK293 D1, CRE-luciferase, secondary assay 1. shares compounds with D1 mod. luminescence, no dopamine; stronger effect = higher value. luminescence at 10 µM. 1,900 compounds, 0.8% hits. AID 646, 2007; in the data active = luminescence above about 3900
Isoprot counter: counter-screen for D1 modulators: isoproterenol response in HEK293 cells; shares compounds with D1 mod; AID 647; HEK293 D1 CRE-luciferase, isoproterenol EC30 counter-screen; calls only at 10 µM; 2,200 compounds, 63% hits;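 active = luminescence in either replicate above plate mean of wells with a partly effective reference agonist dose plus 3 SD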;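 also: isoproterenol raises cAMP through native beta-adrenoceptor Gs so signal bypasses D1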
The depositor's hits bear a star; i = inactive; ? = inconclusive; . = no result given; + = active, no number.

SMILES | BAP1 block | M1 antagonist | M1 ag | hDAT+cocaine | HEK293 NFkB inh | D1 mod | M1 ag confirm | M4 agonist ctr | D1 mod confirm | D1 ag no DA | Isoprot counter
COc1ccc(CN2C(=O)c3cccnc3C2Nc2cc(Cl)ccc2OC)cc1 (centres undefined) | i | 1.1 | 4.8* | -2.2 | 10 | 12* | -4.8 | -30 | 26704* | 1696 | +
CCCCNC(=O)c1ccc2nc(-c3ccco3)c(-c3ccco3)nc2c1 | i | -0.57 | 10* | 0.21 | 13 | 3.8* | 9.4 | ? | 8120* | 1444 | i
CCOc1ccc(C=Nc2ccc([N+](=O)[O-])cc2)cc1 | i | . | . | . | . | . | . | . | . | . | .
NC(=O)CSc1nc2scc(-c3ccco3)c2c(=O)n1-c1ccccc1 | . | -1.4 | 4.3* | 0.37 | 12 | 3.4* | ? | -55 | 10400* | . | i
O=CN1Cc2[nH]c3ccccc3c2N(c2ccc(Cl)cc2)C1=O | i | -0.046 | 4.8* | -1.4 | 15 | 9* | 16 | -20 | 10080* | 1192 | i
CCOC(=O)C1CCCN(C(=O)c2cc(Nc3ccc(OC)c(OC)c3)nc3ccccc23)C1 (centres undefined) | i | -0.82 | 8.3* | 0.19 | 8 | 4* | -19 | ? | 12712* | 1464 | +
O=c1c2c(-c3cccs3)csc2ncn1/N=C/c1ccc(OC(F)F)cc1 | . | . | . | -0.0018 | . | . | . | . | . | . | .
COc1cccc2sc(=NC(=O)c3ccc(S(=O)(=O)N(C)C)cc3)n(C)c12 | i | . | . | . | . | . | . | . | . | . | .
CCOc1nc(NCCc2ccc(OC)c(OC)c2)nc(NC(C)(C)CO)n1 | i | -1.3 | 2.1* | 0.015 | 5 | 3.2* | ? | -66 | 9808* | 1608 | i
COC(=O)c1ccc(C(=O)OC)c(NC(=O)COC(=O)C23CC4CC(CC(O)(C4)C2)C3)c1 | i | -1.7 | 5.3* | -1.1 | 12 | 3.1* | -6.2 | -22 | 5580* | 1192 | i
CCOc1ccc(-c2noc(COC)n2)cc1OC | i | 0.2 | 3.2* | -0.15 | -8 | 3.4* | -3.5 | -34 | 8824* | 1732 | i
COc1ccc(C(=O)CSc2nc(SC)ns2)cc1OC | i | -0.73 | -2.8* | -0.48 | 10 | 8.4* | -17 | -25 | 17700* | 1872 | +
O=C(O)C1CC(=O)N(Cc2ccccc2)C1 (centres undefined) | i | 1.8 | -0.76 | -0.66 | 1 | -0.21 | . | . | . | . | .
O=C(OCCN1C(=O)c2ccccc2C1=O)c1cc(S(=O)(=O)N2CCOCC2)ccc1Cl | i | 0.26 | 3.7* | 0.75 | 26 | 3.4* | -15 | -25 | 9076* | 1544 | +
CCOc1cc(C2CC(=O)c3c(ccc4ccccc34)N2)ccc1O (centres undefined) | . | . | . | -1.6 | . | . | . | . | . | . | .
Nc1ccc2oc(-c3ccc(-c4nc5ccc(N)cc5[nH]4)cc3)nc2c1 | i | . | . | . | . | . | . | . | . | . | .
CC(C)c1ccc(C(Nc2ccccn2)c2ccc3cccnc3c2O)cc1 (centres undefined) | i | . | . | . | . | . | . | . | . | . | .
Cc1ccc(C)c(NS(=O)(=O)c2ccc(Cl)cc2[N+](=O)[O-])c1 | i | . | . | . | . | . | . | . | . | . | .
COc1cc(-c2n(C)c3ccccc3[n+]2C)ccc1O | i | . | . | . | . | . | . | . | . | . | .
COCCCNc1c2c3c(cccc3[nH]c1=O)C(=O)c1ccccc1-2 | . | -13* | 466* | 1.2 | . | 3* | 3166* | 2818* | 8772* | 1436 | i
CCOC(=O)N1CCC(NC(=O)c2cccc3c2C(=O)N(c2ccc(OC)cc2)C3)CC1 | i | 0.11 | 2.5* | 1.3 | 4 | 5.2* | ? | -82 | 10556* | 1464 | +
COCc1[nH]nc2c1C(c1ccccc1OC)C(C#N)=C(N)O2 (centres undefined) | i | 0.45 | -0.77 | -0.17 | . | -1.9 | . | . | . | . | .
Cc1cc(C(=O)Nc2ccc(N(C)C)cc2)c(C)o1 | i | . | . | . | . | . | . | . | . | . | .
CCOC(=O)C1CCCN(C(=O)c2cc(Cl)ccc2Cl)C1 (centres undefined) | i | 1.6 | 5.5* | 0.43 | 13 | 4.2* | 11 | -76* | 5420* | 664 | i
Cc1cc2n(n1)C(c1ccccc1Cl)Nc1ccccc1-2 (centres undefined) | i | -0.042 | 2.5* | -0.062 | 20 | 14* | -16 | -28 | 16788* | 1488 | +
O=C(Nc1ccc(Cl)cc1)N1CCCN(Cc2ccccc2F)C1 | . | . | . | 0.75 | . | . | . | . | . | . | .
